Published values of several laboratories.
ST14: Suppressor of tumorigenicity 14 protein (ST14, Homo sapiens, UniProt Q9Y5Y6)
CDK2 with cyclin A2: Cyclin-dependent kinase 2, with cyclin A2 (CDK2, Homo sapiens, UniProt P24941)

| Compound | target | effect on | action | technique | tested at | quantity | result |
| --- | --- | --- | --- | --- | --- | --- | --- |
| COc1cc(-c2cncc3c2CN(C)Cc2cc(N4CCNCC4)ccc2-3)cc(OC)c1OC | Dual specificity protein kinase CLK3 (CLK3, Homo sapiens, UniProt P49761) | enzyme activity | inhibitor | – | 1 µM | remaining activity | 103% |
| CC(C)(C)c1ccc(C[C@H](NC(=O)[C@H](Cc2cscn2)NC(=O)CCc2ccccc2)C(=O)N[C@@H](CCCNC(=N)N)C(=O)c2nc3ccccc3s2)cc1 | ST14 | enzyme activity | inhibitor | – | 0.1 µM | remaining activity | 80% |
| Cc1cc([C@@H](C)Nc2ccccc2C(=O)O)c2nc(N3CCC(F)(F)CC3)c(C#N)c(=O)n2c1 | Cyclin-dependent kinase 2 (CDK2, Homo sapiens, UniProt P24941) | binding | – | competition with immobilised ligand | 10 µM | remaining binding | 98% |
| C=CC(=O)N1CCC(COCC(=O)N2CCN(c3nc(-c4cnc(N)nc4C(F)F)nc(N4CCOC[C@@H]4C)n3)CC2)CC1 | Mitogen-activated protein kinase kinase kinase kinase 1 (MAP4K1, Homo sapiens, UniProt Q92918) | binding | – | competition with immobilised ligand | 1 µM | remaining binding | 100% |
| CC(=O)Nc1c(N)nc(SCC(=O)N/N=C/c2ccc([N+](=O)[O-])cc2)[nH]c1=O | CDK2 with cyclin A2 | enzyme activity | inhibitor | – | 1 µM | inhibition | 67.2% |
| N=C(N)NCCC[C@H](NC(=O)C1(NC(=O)[C@H](Cc2cscn2)NC(=O)CCc2ccccc2)CC1)C(=O)c1nc2ccccc2s1 | ST14 | enzyme activity | inhibitor | – | 0.1 µM | remaining activity | 19% |
| CC(=O)Nc1c(N)nc(SCC(=O)NN)[nH]c1=O | CDK2 with cyclin A2 | enzyme activity | inhibitor | – | 5 nM | inhibition | 14.6% |
| N=C(N)NCCC[C@H](NC(=O)[C@H](Cc1ccccc1I)NC(=O)[C@H](Cc1cscn1)NC(=O)CCc1ccccc1)C(=O)c1nc2ccccc2s1 | ST14 | enzyme activity | inhibitor | – | 0.1 µM | remaining activity | 90% |
| CNC(=O)c1cc(Oc2ccc(NC(=O)Nc3ccc(Cl)c(C(F)(F)F)c3)cc2)ccn1 | CDK2 with cyclin A2 | enzyme activity | inhibitor | – | 5 nM | inhibition | 27.6% |
| CNc1ncc2c(/C=C/C(=O)N3CCC(OC)CC3)nn(Cc3cccc(C(F)(F)F)c3)c2n1 | Mitogen-activated protein kinase 10 (MAPK10, Homo sapiens, UniProt P53779) | enzyme activity | inhibitor | radiometric | 1 µM | remaining activity | 87% |
